pKd: −log10 of the molar value. “Also recorded” adds a separate entry of the source. Blank lines part the entries; values can stand above or below the molecule they belong to. Where a SMILES comes first, the peptide text is derived from it. [ ]: non-standard residue; d: D form. Tyr(3-I) = N[C@@H](Cc1ccc(O)c(I)c1)C(=O)O; Hyp = O=C(O)[C@@H]1C[C@@H](O)CN1
Key:
FLS2 [1] = target: T1, FLS2 (Arabidopsis thaliana, UniProt Q9FL28); test: Direct binding assay, saturation and specific binding of ^125I-Tyr-CLV3p
T1 sequence (Q9FL28 24-1173): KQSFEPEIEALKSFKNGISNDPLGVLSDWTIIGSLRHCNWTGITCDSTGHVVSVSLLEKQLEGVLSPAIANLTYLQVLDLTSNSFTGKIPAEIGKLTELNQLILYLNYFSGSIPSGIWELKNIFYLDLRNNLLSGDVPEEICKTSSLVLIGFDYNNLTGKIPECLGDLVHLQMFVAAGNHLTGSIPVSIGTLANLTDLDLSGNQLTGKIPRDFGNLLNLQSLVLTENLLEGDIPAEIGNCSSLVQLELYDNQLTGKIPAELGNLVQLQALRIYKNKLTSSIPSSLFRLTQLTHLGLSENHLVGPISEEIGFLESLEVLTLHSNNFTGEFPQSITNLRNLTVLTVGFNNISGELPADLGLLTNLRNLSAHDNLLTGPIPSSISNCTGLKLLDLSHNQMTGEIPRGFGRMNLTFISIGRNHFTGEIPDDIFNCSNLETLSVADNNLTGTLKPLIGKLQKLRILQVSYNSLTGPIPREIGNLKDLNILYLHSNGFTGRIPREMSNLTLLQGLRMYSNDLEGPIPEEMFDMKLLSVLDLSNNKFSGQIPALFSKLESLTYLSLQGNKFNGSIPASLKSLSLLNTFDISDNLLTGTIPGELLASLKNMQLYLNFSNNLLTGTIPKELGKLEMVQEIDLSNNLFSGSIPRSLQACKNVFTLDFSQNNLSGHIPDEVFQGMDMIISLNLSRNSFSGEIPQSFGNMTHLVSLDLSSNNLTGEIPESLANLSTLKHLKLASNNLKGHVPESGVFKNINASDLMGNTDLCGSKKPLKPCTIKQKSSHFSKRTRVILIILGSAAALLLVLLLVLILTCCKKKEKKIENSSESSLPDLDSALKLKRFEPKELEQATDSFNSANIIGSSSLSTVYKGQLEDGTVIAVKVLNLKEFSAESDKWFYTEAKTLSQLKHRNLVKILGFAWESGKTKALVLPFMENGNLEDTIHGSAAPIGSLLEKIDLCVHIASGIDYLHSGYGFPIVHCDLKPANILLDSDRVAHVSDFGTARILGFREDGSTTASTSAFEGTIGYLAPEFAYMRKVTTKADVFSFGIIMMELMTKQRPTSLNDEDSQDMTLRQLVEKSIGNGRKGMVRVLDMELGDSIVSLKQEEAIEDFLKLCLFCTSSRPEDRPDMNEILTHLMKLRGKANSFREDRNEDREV
Method in brief: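 HA-tagged FLS2 was expressed for 6 h in fls2 mesophyll protoplasts (2.5 × 10^5 cells). Pelleted extract (50 μg total protein) was in pH 5.8 MES/KOH binding buffer with MgCl2, NaCl and DTT. Extract was incubated with 100 fmol 125I-Tyr-CLV3p, with or without unlabeled Tyr-CLV3p, for 30 min on ice. Bound label was collected on BSA-blocked glass-fibre filters and gamma-counted. Specific binding = total minus non-specific (10–20 μM unlabeled). Kd came from saturation/Scatchard nonlinear regression and sites per cell from Bmax; s.d., n=3.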

FLS2-BAK1 interaction = FLS2-BAK1 interaction (Arabidopsis thaliana, UniProt Q94F62+Q9FL28); test: FLS2-BAK1 interaction by co-IP in protoplasts; type: cell-based; conditions: for block of flg22- and CLV3p-triggered FLS2-BAK1 interaction: antagonist peptide at 50 μM
Sequence of FLS2-BAK1 interaction (Q9FL28 24-1173): as above
Sequence of FLS2-BAK1 interaction (Q94F62 26-615 partner): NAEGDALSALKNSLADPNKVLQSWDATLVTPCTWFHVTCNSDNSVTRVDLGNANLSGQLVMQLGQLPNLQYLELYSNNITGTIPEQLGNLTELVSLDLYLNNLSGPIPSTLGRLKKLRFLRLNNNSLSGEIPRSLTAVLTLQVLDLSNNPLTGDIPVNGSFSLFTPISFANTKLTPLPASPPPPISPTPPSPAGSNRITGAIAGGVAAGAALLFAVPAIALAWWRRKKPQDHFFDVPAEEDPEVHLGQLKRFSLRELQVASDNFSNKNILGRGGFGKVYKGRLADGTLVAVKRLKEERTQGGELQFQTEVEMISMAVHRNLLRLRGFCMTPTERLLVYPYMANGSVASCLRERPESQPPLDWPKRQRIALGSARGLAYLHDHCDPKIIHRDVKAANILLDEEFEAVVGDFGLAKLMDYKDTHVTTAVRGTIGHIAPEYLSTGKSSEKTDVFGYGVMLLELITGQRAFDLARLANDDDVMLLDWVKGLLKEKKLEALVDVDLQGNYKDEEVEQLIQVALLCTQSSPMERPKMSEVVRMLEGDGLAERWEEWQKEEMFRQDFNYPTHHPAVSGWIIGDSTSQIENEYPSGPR
Method in brief: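 Mesophyll protoplasts came from 4-week soil-grown plants (23°C, 12 h/12 h). They were co-transfected with FLS2-HA and BAK1-FLAG and incubated for 6 h at room temperature. Cells were then exposed to flg22 (1, 10 nM), CLV3p (1 μM) or CLE40p (1 μM) for 10 min. Complexes were immunoprecipitated with anti-FLAG and detected with anti-HA on immunoblot.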

FLS2 [2] = target: T1, FLS2; test: Binding competition analysis with unlabeled peptides; conditions: unlabeled peptide; ^125I-Tyr-CLV3p 1 nM; 30 min on ice; non-specific binding with 10 μM unlabeled Tyr-CLV3p; n=3
Method in brief: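 FLS2-HA expressed for 6 h in fls2 mesophyll protoplasts (2.5 × 10^5 cells); pellet from vortexed, iced and 10,000 ×g-spun extract in 25 mM MES/KOH pH 5.8, 3 mM MgCl2, 10 mM NaCl (50 μg protein). Incubated 30 min on ice with 100 fmol 125I-Tyr-CLV3p ± unlabeled competitor; blocked glass-fibre filtration, cold wash, gamma counting; specific = total − nonspecific (10–20 μM unlabeled); non-linear regression.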

Arabidopsis seedlings = test: Seedling growth inhibition analysis; type: in vivo; conditions: for root growth: WT seedlings, flg22 1, 10 nM, CLV3p 1 μM or CLE40p 1 μM
Method in brief: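 Col-0, fls2, Ler, fls2-24 and clv2-1 seedlings were grown in 6-well plates in liquid 0.5× MS, 0.5% sucrose, pH 5.8. Treatment was flg22 (1, 10 nM) or CLV3p (1 μM), and growth was assessed after 6 or 8 days.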

SAM = test: Assay for CLV3p-mediated SAM arrest; type: in vivo, Arabidopsis; conditions: 1 μM peptide in liquid medium
Method in brief: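 Col-0 and fls2 seeds, twenty per dish, grown in liquid 0.5× MS with 0.5% sucrose (pH 5.8), with or without 1 μM CLV3p. SAMs were cut, fixed overnight at 4°C in 4% paraformaldehyde/4% DMSO, eosin-stained and paraffin-embedded. Sections of 8 μm were Giemsa-stained (0.1%, 5 min) and imaged by light microscopy.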

FRK1, WRKY29 and WRKY30 = test: qRT-PCR of flg22 early marker genes in protoplasts; type: cell-based, Arabidopsis; conditions: peptides for 1 h, 1 μM CLV3p, 1 μM CLE40p, n=3
Method in brief: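 Mesophyll protoplasts were treated with peptides for 1 h. Total RNA was extracted with TRIzol, and cDNA was made from 1 μg RNA with M-MLV reverse transcriptase. SYBR green real-time PCR followed, with ACT2 as the control gene.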

pWUS::GUS = pWUS::GUS reporter staining in the SAM; type: in vivo, Arabidopsis; conditions: seedlings grown 8 days with 1 μM peptide
Method in brief: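 pWUS::GUS seedlings were grown 8 days in liquid 0.5× MS/0.5% sucrose with or without 1 μM CLV3p, ΔCLV3p or flg22. They were fixed in 90% cold acetone for 20 min. Seedlings were vacuum-infiltrated with pH 7.0 phosphate buffer containing ferro/ferricyanide, Triton X-100, EDTA and 1 mM X-Gluc, then held 3 h at 37°C. Samples were dehydrated to 70% ethanol and imaged under a stereomicroscope.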

endogenous MPK3 and MPK6 = test: In-gel kinase assay of MAPK activation in mesophyll protoplasts; type: cell-based, Arabidopsis
[3] = system: FRK1, WRKY29, WRKY30, MYB15, MYB51 and PEP3; test: qRT-PCR of immune marker genes in isolated SAM tissues; type: in vivo, Arabidopsis; conditions: n=3
WUS = test: qRT-PCR of WUS in isolated SAM tissues; type: in vivo, Arabidopsis; conditions: 1 μM CLV3p for 1 h; WT and mutant seedlings; n=3
Method in brief: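 Seedlings grew 8 days in liquid 0.5× MS, 0.5% sucrose, pH 5.8, then got 1 h peptide treatment (1 nM or 1 μM). SAM tissues were harvested after snap-freezing in liquid nitrogen, and RNA was TRIzol-extracted. SYBR Green real-time qRT-PCR used ACT2 as the control gene.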

Molecule: CC(C)C[C@H](NC(=O)[C@@H]1CCCN1C(=O)[C@H](CC(=O)O)NC(=O)[C@@H]1C[C@@H](O)CN1C(=O)CNC(=O)[C@H](CO)NC(=O)[C@@H]1C[C@@H](O)CN1C(=O)[C@@H](NC(=O)[C@@H](NC(=O)[C@H](CCCNC(=N)N)NC(=O)[C@@H](N)Cc1ccc(O)c(I)c1)[C@@H](C)O)C(C)C)C(=O)N[C@@H](Cc1c[nH]cn1)C(=O)N[C@@H](Cc1c[nH]cn1)C(=O)O [^125I-Tyr-CLV3p] (H-[Tyr(3-I)]RTV[Hyp]SG[Hyp]DPLHH-OH; N-terminus and C-terminus assumed)
pKd (FLS2 [1]): 7.46 | binding sites per cell (FLS2 [1]; estimated from Bmax and 50 ug protein from 2.5 × 10^5 cells, total cell extracts): 6.36 × 10^4 binding sites per cell | specific binding of ^125I-Tyr-CLV3p (FLS2 [1]; wild-type FLS2 expressed in null fls2 protoplasts, non-specific binding with 20 μM unlabeled Tyr-CLV3p, n=3): showed specific binding; also recorded: specifically binds to FLS2

block of flg22- and CLV3p-triggered FLS2-BAK1 interaction (FLS2-BAK1 interaction; listed as Flg22-Δ2): blocks CLV3p and flg22 signalling | competition with ^125I-Tyr-CLV3p for specific binding to FLS2 (FLS2 [2]): could be competed
Molecule: QRLSTGSRINSAKDDAAGLQ [flg22-Δ2]
block of flg22- and CLV3p-triggered FLS2-BAK1 interaction (FLS2-BAK1 interaction): effectively competed with and blocked flg22 and CLV3p signalling

Molecule: RQVP^hTGSDPLHH [CLE40p, reference compound]
root growth (Arabidopsis seedlings; 6 or 8 days): root growth inhibition | SAM growth arrest (SAM): triggered the growth arrest of SAM | flg22 early marker gene activation (FRK1, WRKY29 and WRKY30): did not promote | repression of pWUS::GUS reporter (pWUS::GUS): repression of WUSCHEL (WUS)

Molecule: RTVP^hSGP^hDPLH [ΔCLV3p]
activating or blocking FLS2 signalling (endogenous MPK3 and MPK6; Fig. 1a, data not shown): ineffective in activating or blocking FLS2 signalling

MAPK activation (endogenous MPK3 and MPK6; protoplasts, 1 μM CLV3p, 1 μM ΔCLV3p or 100 nM flg22 for 10 min): activated similar MAPK activities | concentration of equal potency in peptide titration, FLS2 and BAK1 co-IP (FLS2-BAK1 interaction; CLV3p, 10 min): 1 µM | competition with ^125I-Tyr-CLV3p for specific binding to FLS2 (FLS2 [2]): could be competed
Molecule: RTVP^hSGP^hDPLHH [CLV3p]
immune marker gene activation in the SAM ([3]; 1 nM flg22 or 1 μM CLV3p for 1 h, WT and mutant seedlings): in WT, clv1-1, clv2-1 but not fls2-24 | exogenous CLV3p needed for complementation of clv3-2 for immune marker gene expression in the SAM ([3]; clv3-2 seedlings treated with 0-100 nM CLV3p for 1 h): nM range | repression of WUS in the SAM (WUS): only in the SAM of WT and fls2-24, but not clv1-1 and clv2-1 | shoot growth (Arabidopsis seedlings; Col-0 and Ler WT seedlings, flg22 1, 10 nM or CLV3p 1 μM, 6 or 8 days): did not inhibit shoot growth | root growth (Arabidopsis seedlings; 6 or 8 days): caused stronger root growth arrest | root growth arrest in the clv2-1 mutant (Arabidopsis seedlings; clv2-1 seedlings, CLV3p 1 μM): abolished | growth effect in two independent fls2 mutants (Arabidopsis seedlings; fls2 and fls2-24 seedlings, flg22 1, 10 nM or CLV3p 1 μM): retained | SAM growth arrest (SAM): very active in triggering the typical SAM arrest; also recorded: suppresses the SAM in Col-0 and fls2 plants | flg22 early marker gene activation (FRK1, WRKY29 and WRKY30): activated similar early marker genes; also recorded: triggers flg22 marker gene activation | repression of pWUS::GUS reporter (pWUS::GUS): repression of a sensitive pWUS::GUS reporter; also recorded: represses pWUS::GUS expression

competition with ^125I-Tyr-CLV3p for specific binding to FLS2 (FLS2 [2]): could be competed
Molecule: YRTVP^hSGP^hDPLHH [Tyr-CLV3p]

Reference: article PMC3098311 (Nature, 2011)
